≈ marks a conversion by molar mass, not a printed value. Each block holds one molecule with its values, some of them ahead of it. Calls of active or inactive are those of the source. The calls are words filed in the database; no cut-off is given here.
Key:
Mus musculus [1] = assay: Antiinflammatory activity in ICR mouse assessed as inhibition of picryl chloride-induced contact hypersensitivity reaction administered topically on left ear after 24 hrs; type: functional
Method in brief: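 Mice sensitized with picryl chloride; test agent applied topically at 0.1 mg/ear in acetone. Percent inhibition is the drug-treated group's percent response relative to the control group, n = 5, reported as the mean of 5 animals.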

Mus musculus [2] = assay: Antipruritic activity in mouse assessed as inhibition of substance P-induced pruritus at 30 mg/kg administered 30 mins prior to substance P challenge measured over 60 mins; type: functional, organism-based
Method in brief: (§1)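 Oral dose given 30 min before substance P challenge. Scratches counted over 60 min. Data are mean ± SEM, n = 7–8/group, analysed by Dunnett's test.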

[3] = Antioxidant activity assessed as suppression of H2O2/cobalt2+-mediated hydroxyl radical formation by luminol-based […] assay; type: physicochemical
[4] = Antioxidant activity assessed as suppression of H2O2/DETAPAC-Fe2+-mediated hydroxyl radical formation by measuring oxidation of dihydrorhodamine after 5 mins by fluorescence assay; type: physicochemical
Mus musculus [5] = assay: Antiinflammatory activity in mouse assessed as inhibition of picryl chloride-induced contact hypersensitivity reaction at 10 mg/kg, po administered 30 mins prior to picryl chloride challenge; type: functional, organism-based
Method in brief: (§2)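 Mice sensitized with picryl chloride one week before the study. Oral dose given 30 min before picryl chloride challenge. Data are mean ± SEM, n = 5/group, analysed by Dunnett's test.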

[6] = Solubility of the compound in phosphate buffer solution at pH 7.4; type: physicochemical
Method in brief: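 Solubility taken as the amount dissolved in phosphate buffer solution at pH 7.4, in […].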

Liver microsome [7] = assay: Metabolic stability in human liver microsomal fraction assessed per mg of protein; type: ADME; settings: microsomes
Method in brief: (§3)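 Metabolic stability measured in human or rat liver microsomal fraction. Reported as mL/min/mg protein.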

Liver microsome [8] = assay: Metabolic stability in rat liver microsomal fraction assessed per mg of protein; type: ADME; settings: microsomes; method in brief: as §3
[9] = Apparent permeability in human Caco2 cells; type: ADME, cell-based; settings: Caco-2
Method in brief: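 Caco-2 monolayer permeability reported as apparent permeability (Papp), in units of 10^-6 cm/s.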

[10] = Clearance in mouse at 1 mg/kg, iv; type: ADME, organism-based; settings: in vivo
Method in brief: (§4)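 Mouse plasma PK after a single 1 mg/kg iv injection. Clearance (mL/min/kg) and steady-state volume of distribution (L/kg) derived from the plasma concentration profile.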

[11] = Volume of distribution at steady state in mouse at 1 mg/kg, iv; type: ADME, organism-based; settings: in vivo, read-out: Vdss; method in brief: as §4
[12] = AUC in mouse at 1 mg/kg, iv; type: ADME, organism-based; settings: in vivo
Method in brief: (§5)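 Mouse pharmacokinetic study with single dosing, intravenous at 1 mg/kg or oral at 10 mg/kg. Plasma drug concentrations were measured, and AUC was taken from the plasma concentration curve. The same study also gave CL and Vdss (iv), Cmax (po) and oral bioavailability.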

[13] = AUC in mouse at 10 mg/kg, po; type: ADME, organism-based; settings: in vivo; method in brief: as §5
[14] = Cmax in mouse at 10 mg/kg, po; type: ADME, organism-based; design: dose 10 mg/kg, route oral; settings: in vivo
Method in brief: (§6)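 Mouse plasma PK after 10 mg/kg oral dosing. Cmax in ng/mL. Bioavailability derived from oral AUC compared with AUC after a 1 mg/kg iv dose.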

[15] = Oral bioavailability in mouse at 10 mg/kg; type: ADME, organism-based; settings: in vivo; method in brief: as §6
Mus musculus [16] = assay: Antiinflammatory activity in po dosed mouse assessed as inhibition of picryl chloride-induced contact hypersensitivity reaction administered 30 mins prior to picryl chloride challenge; type: functional, organism-based; method in brief: as §2
Mus musculus [17] = assay: Antipruritic activity in mouse assessed as inhibition of substance P-induced pruritus at 10 mg/kg administered 30 mins prior to substance P challenge measured over 60 mins; type: functional, organism-based; method in brief: as §1
[18] = target: Dual specificity mitogen-activated protein kinase kinase; MEK1/2 (Homo sapiens) (UniProt P36507+Q02750); assay: Inhibition of MEK1/2 (unknown origin); type: protein assay
Dual specificity mitogen-activated protein kinase kinase; MEK1/2 (Homo sapiens), sequence (P36507 whole entry, looked up): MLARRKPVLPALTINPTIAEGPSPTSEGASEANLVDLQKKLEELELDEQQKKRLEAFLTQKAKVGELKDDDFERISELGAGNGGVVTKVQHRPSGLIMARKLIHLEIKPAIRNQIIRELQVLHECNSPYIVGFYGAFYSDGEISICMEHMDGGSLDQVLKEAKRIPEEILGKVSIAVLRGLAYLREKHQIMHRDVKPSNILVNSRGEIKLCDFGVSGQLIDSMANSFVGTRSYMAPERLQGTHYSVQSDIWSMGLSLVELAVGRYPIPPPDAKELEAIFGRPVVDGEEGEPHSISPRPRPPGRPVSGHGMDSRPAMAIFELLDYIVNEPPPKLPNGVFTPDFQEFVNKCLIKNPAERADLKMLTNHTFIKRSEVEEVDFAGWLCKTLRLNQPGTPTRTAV
Dual specificity mitogen-activated protein kinase kinase; MEK1/2 (Homo sapiens), sequence (Q02750 whole entry, looked up): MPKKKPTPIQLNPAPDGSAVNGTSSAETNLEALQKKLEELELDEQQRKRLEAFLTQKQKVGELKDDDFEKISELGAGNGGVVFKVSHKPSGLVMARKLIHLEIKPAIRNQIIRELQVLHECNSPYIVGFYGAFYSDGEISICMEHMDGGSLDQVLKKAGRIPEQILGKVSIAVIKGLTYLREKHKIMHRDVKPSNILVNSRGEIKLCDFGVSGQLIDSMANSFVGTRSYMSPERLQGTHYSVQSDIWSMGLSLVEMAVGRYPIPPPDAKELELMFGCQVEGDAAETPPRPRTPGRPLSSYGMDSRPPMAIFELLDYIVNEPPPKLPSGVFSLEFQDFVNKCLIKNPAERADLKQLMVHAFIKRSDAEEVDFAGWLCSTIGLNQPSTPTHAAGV

SMILES: CCOc1cccc(-n2c(N)c(NC(=O)c3c(C)c(O)c(C)c4c3OC(C)(C)C4)c(=O)n(C)c2=O)c1
- inhibition (INH) (Mus musculus [1]): 16%

SMILES: O=c1[nH]c2ccccc2n1CCCN1CCN(C(c2ccccc2)c2ccccc2)CC1
- inhibition (Mus musculus [2]): Active

- IC50 [3]: 9.7 µM
- IC50 [4]: 24 µM
SMILES: Cc1c(C)c2c(c(C)c1O)CCC(C)(C(=O)O)O2 (stereo unspecified) [TROLOX]

SMILES: Cc1c(O)c(C)c(C(=O)Nc2c(N)n(-c3cccc(C(=O)O)c3)c(=O)n(C)c2=O)c2c1CC(C)(C)O2
- inhibition (INH) (Mus musculus [1]): 9%

SMILES: Cc1ccc(-n2c(N)c(NC(=O)c3c(C)c(O)c(C)c4c3OC(C)(C)C4)c(=O)n(C)c2=O)cc1
- inhibition (INH) (Mus musculus [1]): 30%

- IC50 [3]: 82 µM
- IC50 [4]: 54 µM
SMILES: O=C1O[C@H]([C@@H](O)CO)C(O)=C1O [ASCORBIC ACID]

SMILES: C[C@]12C=CC(=O)C=C1CC[C@@H]1[C@@H]2[C@@H](O)C[C@@]2(C)[C@H]1CC[C@]2(O)C(=O)CO
- inhibition (Mus musculus [5]): Active

SMILES: Cc1ccc(-n2c(N)c(NC(=O)c3c(C)c(O)c(C)c4c3OC(C)(C)C4)c(=O)n(C)c2=O)cc1C
- inhibition (INH) (Mus musculus [1]): 45%

SMILES: CCc1cccc(-n2c(N)c(NC(=O)c3c(C)c(O)c(C)c4c3OC(C)(C)C4)c(=O)n(C)c2=O)c1
- inhibition (INH) (Mus musculus [1]): 14%

- IC50 [3]: 12.1 µM
- IC50 [4]: 44 µM
SMILES: Cc1c(C)c2c(c(C)c1O)CC[C@@](C)(C(=O)Nc1c(N)n(-c3ccccc3)c(=O)n(C)c1=O)O2

SMILES: C=CC[C@@H]1/C=C(\C)C[C@H](C)C[C@H](OC)[C@H]2O[C@@](O)(C(=O)C(=O)N3CCCC[C@H]3C(=O)O[C@H](/C(C)=C/[C@@H]3CC[C@@H](O)[C@H](OC)C3)[C@H](C)[C@@H](O)CC1=O)[C@H](C)C[C@@H]2OC [TACROLIMUS ANHYDROUS]
- inhibition (INH) (Mus musculus [1]): 53%

- solubility [6]: 21 µg/mL (≈ 45.2 µM)
- Stability (Liver microsome [7]): 19 µL/min/mg
- Stability (Liver microsome [8]): < 10 µL/min/mg
- Papp [9]: 14 ×10⁻⁶ cm/s
- clearance [10]: 18 mL/min/kg
- Vd [11]: 1 L/kg
- AUC [12]: 927 ng·h/mL
- AUC [13]: 1100 ng·h/mL
- Cmax [14]: 511 ng/mL
- bioavailability [15]: 12%
- IC50 [3]: 8.6 µM
- inhibition [18]: Active
SMILES: Cc1cccc(-n2c(N)c(NC(=O)c3c(C)c(O)c(C)c4c3OC(C)(C)C4)c(=O)n(C)c2=O)c1
- inhibition (INH) (Mus musculus [1]): 52%
- inhibition (Mus musculus [16]): Dose-dependent effect
- inhibition (Mus musculus [17]): Active

SMILES: Cc1cc(C)cc(-n2c(N)c(NC(=O)c3c(C)c(O)c(C)c4c3OC(C)(C)C4)c(=O)n(C)c2=O)c1
- inhibition (INH) (Mus musculus [1]): 15%

SMILES: Cc1c(O)c(C)c(C(=O)Nc2c(N)n(-c3cccc(F)c3)c(=O)n(C)c2=O)c2c1CC(C)(C)O2
- inhibition (INH) (Mus musculus [1]): 10%
